Measurements collected from several papers.
Compare with care: the assays were run in different laboratories.
Target: Homeodomain-interacting protein kinase 3 (HIPK3, Homo sapiens, UniProt Q9H422)

CCOc1cc(-c2nncn2C)ccc1Nc1ncc2cc(C)nc(NCC(C)(C)C)c2n1  inhibition (enzyme activity, inhibitor, FRET; 1 µM): < 15%
COc1cc2nccc(Oc3ccc(NC(=O)c4c5n(n(-c6ccc(F)cc6)c4=O)CCCC5)cc3)c2cc1OC  inhibition (enzyme activity, inhibitor; 0.1 µM): -8%
COc1cc2ncnc(Nc3ccc(Oc4ccccc4)cc3C)c2cc1OC  inhibition (enzyme activity, inhibitor; 1 µM): 3%
O=C(O)c1ccc2c(c1)nc(Nc1cccc(F)c1)c1ccncc12  remaining activity (enzyme activity, inhibitor, radiometric; 1 µM): 10%
CC(C)CC(=O)N1CCc2nc(-c3ccc(Br)cc3)nc(N(C)Cc3ccccc3)c2C1  remaining binding (cell-free assay, competition with immobilised ligand; 0.1 µM): 100%
Cn1c(=O)n(-c2ccc(C(C)(C)C#N)cc2)c2c3cc(-c4cnc5ccccc5c4)ccc3ncc21  remaining activity (enzyme activity, inhibitor; 10 µM): 102%
Cc1ccc(Nc2nccc(N(C)c3ccc4c(C)n(C)nc4c3)n2)cc1S(N)(=O)=O  inhibition (enzyme activity, inhibitor; 10 µM): 20%
Cc1ccc(NC(=O)c2ccc(C)c(C(F)(F)F)c2)cc1C#Cc1nn(C2CCC(O)CC2)c2ncnc(N)c12 (stereo not drawn)  remaining signal (cell-free assay; 10 µM): 81%
O=C(O)c1ccc2c(c1)nc(NCCc1ccccc1)c1ncncc12  remaining activity (enzyme activity, inhibitor, radiometric; 1 µM): 16%
O=C1NC(=O)c2cc(Nc3ccc(F)cc3)c(Nc3ccc(F)cc3)cc21  remaining signal (cell-free assay; 0.5 µM): 95.3%
FC(F)(F)Oc1cccc(-c2cnc3ccc(-c4ccncc4)nn23)c1  activity vs control (enzyme activity, inhibitor, radiometric; 5 µM): 35%
O=C(Nc1cccnn1)N1CC(C/C=C/c2cncc(Oc3ccc(C(F)(F)F)cn3)n2)C1  remaining binding (cell-free assay, competition with immobilised ligand; 1 µM): 74%
N#Cc1cccc(Nc2nc3cc(C(=O)O)ccc3c3cnccc23)c1  remaining activity (enzyme activity, inhibitor, radiometric; 1 µM): 13%
COc1cccc(CNC(=O)c2nc3scc(COCc4ccc(C(=O)O)cc4)c3c(=O)[nH]2)c1  remaining binding (cell-free assay, competition with immobilised ligand; 1 µM): 73.7%
O=C(O)c1ccc2c(c1)nc(Nc1ccc3ccccc3c1)c1ncncc12  remaining activity (enzyme activity, inhibitor, radiometric; 1 µM): 3%
COc1cc2ncnc(Nc3ccc(F)c(Cl)c3)c2cc1OCCCN1CCOCC1  remaining signal (cell-free assay; 0.5 µM): 103%
CO[C@H]1CC[C@H](CNc2ccc(S(=O)(=O)NC(=O)c3ccc(N4CCN(CC5=C(c6ccc(Cl)cc6)CC(C)(C)CC5)CC4)cc3Oc3cnc4[nH]ccc4c3)cc2[N+](=O)[O-])CC1  remaining binding (cell-free assay, competition with immobilised ligand; 1 µM): 100%
COc1cc(Nc2cnc(C#N)c(O[C@H](C)CN(C)C)n2)ncc1-c1cnn(C)c1  remaining activity (enzyme activity, inhibitor, radiometric; 10 µM): 111%
O=C(O)c1ccc2c(c1)nc(NCCc1cccc(F)c1)c1ccncc12  remaining activity (enzyme activity, inhibitor, radiometric; 1 µM): 8%
COc1ccc2c(O[C@@H]3C[C@H]4C(=O)N[C@]5(C(=O)O)CC5/C=C\CCCCC[C@H](NC(=O)OC5CCCC5)C(=O)N4C3)cc(-c3csc(NC(=O)C(C)C)n3)nc2c1C (stereo partly drawn)  remaining binding (cell-free assay, competition with immobilised ligand; 1 µM): 83%
Nc1ncnc2occ(-c3ccc(NC(=O)Nc4cc(C(F)(F)F)ccc4F)cc3)c12  remaining signal (cell-free assay, inhibitor; 20 µM): 0.7%
O=C(NCc1ncc(C(F)(F)F)cc1Cl)c1ccc2c(c1)C1(CCS(=O)(=O)CC1)[C@H](C1CC1)N2S(=O)(=O)c1ccc(F)cc1  remaining binding (cell-free assay, competition with immobilised ligand; 1 µM): 82%
O=C(O)c1ccc2c(c1)nc(Nc1cccc(F)c1)c1ncncc12  remaining activity (enzyme activity, inhibitor, radiometric; 1 µM): 5%
NS(=O)(=O)c1cc(NC(=O)Cc2ccccc2)ccc1Oc1cccc(Cl)c1  remaining binding (cell-free assay, competition with immobilised ligand; 1 µM): 84%
O=C(O)c1ccc2c(c1)nc(NCc1ccccc1)c1ccncc12  remaining activity (enzyme activity, inhibitor, radiometric; 1 µM): 68%
CN([C@@H]1CCc2c(CC(=O)O)c3ccccc3n2C1)S(=O)(=O)c1ccc(F)cc1  remaining binding (cell-free assay, competition with immobilised ligand; 1 µM): 71%
CCN(CC)CCNC(=O)c1c(C)[nH]c(/C=C2\C(=O)Nc3ccc(F)cc32)c1C  inhibition (enzyme activity, inhibitor; 10 µM): 82%
N#CCCc1ccc2c(c1)-c1[nH]c3ccc([N+](=O)[O-])cc3c1CC(=O)N2  remaining signal (cell-free assay; 0.5 µM): 104%
O=C(O)c1ccc2c(c1)nc(Nc1ccc(Cl)cc1)c1ccncc12  remaining activity (enzyme activity, inhibitor, radiometric; 1 µM): 9%
COc1cc(-c2cc(-c3ccc(N4CCNCC4)cc3)cnc2C)cc(OC)c1OC  inhibition (enzyme activity, inhibitor; 1 µM): 2%
